Laboratory results from paper PMC7106177 (International Immunopharmacology, 2004).
≈ marks a conversion by molar mass, not a printed value.

Assays:
Assay type in all cases: cell-based, human
[1] = tested on: eotaxin 1 production in HFL-1 cells; assay: eotaxin 1 production by TNF-α plus IL-4-stimulated HFL-1 cells; settings: HFL-1, TNF-α/IL-4 stimuli for 48 h; calculated from ELISA data
Outline: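 Collagen-plated HFL-1 cells are seeded at 5×10^4/well and adhered overnight. Test compound in 1% FBS medium, or vehicle, is added, and the cells are then stimulated with TNF-α 10 ng/ml plus IL-4 20 U/ml for 48 h at 37 °C. Eotaxin 1 in the supernatant is quantified by sandwich ELISA, with samples at least in duplicate. Values are mean±S.D. of three independent experiments, compared by t-test, and IC50 is derived from the ELISA data.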

[2] = tested on: IL-8 mRNA in HFL-1 cells; assay: RT-PCR analysis of IL-8 mRNA expression; settings: TNF-α-stimulated HFL-1
[3] = tested on: HFL-1 cells; assay: cytotoxicity by LDH assay; settings: calculated from LDH assay data; for CC30 (cytotoxicity), IL-8 condition: HFL-1, TNF-α stimuli for 24 h; for CC30 (cytotoxicity), eotaxin 1 condition: HFL-1, TNF-α/IL-4 stimuli for 48 h
Outline: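 LDH leakage is measured in supernatants from the same HFL-1 cultures under both stimulation conditions: TNF-α 10 ng/ml for 24 h, or TNF-α plus IL-4 20 U/ml for 48 h. Test compound is in 1% FBS medium, and final EtOH or DMSO is mostly below 0.1%. LDH is read with a commercial LDH cytotoxicity kit.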

[4] = tested on: IL-8 production in HFL-1 cells; assay: IL-8 production by TNF-α-stimulated HFL-1 cells; settings: for IL-8 production reduced to (% of stimulated control): 1000 μg/ml, P<0.001; for IL-8 production reduced to (% of stimulated control) / concentration at which significant inhibition of IL-8 production was observed: TNF-α 24 h; for concentration at which significant inhibition of IL-8 production was observed: P<0.01
Outline: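 HFL-1 fetal lung fibroblasts are grown in Ham's F-12 with 15% heat-inactivated FBS on collagen, then seeded at 5×10^4 cells/well and adhered overnight. Test compound is added in 1% FBS medium, with vehicle controls, followed by TNF-α 10 ng/ml for 24 h at 37 °C. Supernatant IL-8 is measured by sandwich ELISA, at least in duplicate. Data are mean±S.D. of three experiments, analysed by Student's t-test, with IC50 calculated from the ELISA data.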

[5] = tested on: eotaxin 1 mRNA in HFL-1 cells; assay: RT-PCR analysis of eotaxin 1 mRNA expression; settings: TNF-α plus IL-4-stimulated HFL-1

Eotaxin 1 IC50 [1] [µg/mL]	IL-8 IC50 ([4]; HFL-1, TNF-α stimuli for 24 h, calculated from ELISA data) [µg/mL]	SMILES	effect on IL-8 mRNA expression [2]	CC30 (cytotoxicity), IL-8 condition [3] [µg/mL]	CC30 (cytotoxicity), eotaxin 1 condition [3] [µg/mL]	IL-8 production reduced to (% of stimulated control) [4] [%]	concentration at which significant inhibition of IL-8 production was observed [4]	effect on eotaxin 1 mRNA expression [5]	doses needed to inhibit IL-8 and eotaxin 1 production ([4]; IL-8 and eotaxin 1 production, HFL-1) [mg/mL]
25		CC1(C)[C@@H](O[C@H]2O[C@H](C(=O)O)[C@@H](O)[C@H](O)[C@H]2O[C@@H]2O[C@H](C(=O)O)[C@@H](O)[C@H](O)[C@H]2O)CC[C@]2(C)[C@H]3C(=O)C=C4[C@@H]5C[C@@](C)(C(=O)O)CC[C@]5(C)CC[C@@]4(C)[C@]3(C)CC[C@@H]12 [18α-GL, glycyrrhizin]	did not indicate significant effect	330 (≈ 401 µM)	>1000	25	more than 300 μg/ml		
>300	370	CC1(C)[C@@H](O[C@H]2O[C@H](C(=O)O)[C@@H](O)[C@H](O)[C@H]2O[C@@H]2O[C@H](C(=O)O)[C@@H](O)[C@H](O)[C@H]2O)CC[C@]2(C)[C@H]3C(=O)C=C4[C@@H]5C[C@@](C)(C(=O)O)CC[C@]5(C)CC[C@@]4(C)[C@]3(C)CC[C@@H]12 [18β-GL, glycyrrhizin]		>1000	>1000	25	more than 300 μg/ml	did not inhibit it at the same doses	
		CC1(C)[C@@H](O[C@H]2O[C@H](C(=O)O)[C@@H](O)[C@H](O)[C@H]2O[C@@H]2O[C@H](C(=O)O)[C@@H](O)[C@H](O)[C@H]2O)CC[C@]2(C)[C@H]3C(=O)C=C4[C@@H]5C[C@@](C)(C(=O)O)CC[C@]5(C)CC[C@@]4(C)[C@]3(C)CC[C@@H]12 [GL, Glycyrrhizin]							~1
